Entries after “also recorded” stand apart in the source; their conditions may differ. Where two headings read alike, the source gives them in different places.
Key:
calcineurin B (CnB) = test: Yeast two-hybrid; format: binding, mouse; settings: LexA and VP16 fusions, lacZ reporter, X-gal
Summary of the method: (§1)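 Mouse coding sequences (from brain cDNA) were cloned as galactose-inducible LexA and VP16 fusions and co-transformed into S260 yeast, selected on glucose Trp−/Ura− plates. Colonies on filters were switched to galactose for induction, then assayed for lacZ with X-gal. Autoactivation was checked against LexA/VP16 control vectors. Blue within 1 h was scored positive; blue at 2–4 h was scored weak.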

centrin 2 (Cetn2) = test: Yeast two-hybrid; format: binding, mouse; settings: LexA and VP16 fusions, lacZ reporter, X-gal
Summary of the method: as §1

[1] = system: calmodulin-like 4 (Calml4); test: Yeast two-hybrid; format: binding, mouse; settings: LexA and VP16 fusions, lacZ reporter, X-gal
Summary of the method: as §1

calneuron 1 (Caln1) = test: Yeast two-hybrid; format: binding, mouse; settings: LexA and VP16 fusions, lacZ reporter, X-gal
Summary of the method: as §1

calmodulin-Sepharose = test: CaM-Sepharose pulldown of Myc-tagged proteins expressed in COS-7 cells; format: binding; settings: for CaM-Sepharose pulldown, calcium-replete: 5mM CaCl2; for CaM-Sepharose pulldown, calcium-replete / CaM-Sepharose pulldown, calcium-poor: TX-buffer pH 6.9, overnight at 4°C, anti-Myc western blot; for calcium dependence of CaM binding / overall CaM binding: 5mM CaCl2 or 5mM EGTA, summary in Discussion; for CaM-Sepharose pulldown, calcium-poor: 5mM EGTA
Summary of the method: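 Myc-tagged mouse constructs (from brain cDNA) were expressed in COS-7 cells, grown in DMEM/10% FBS at 37°C and transfected at 80% confluency with 3 μg plasmid. After 48 h, cells were lysed 30 min at 4°C in TX-buffer (50 mM Tris-HCl pH 6.9, 0.5% Triton X-100, protease inhibitors). Cleared lysate was incubated overnight at 4°C with CaM-Sepharose, then washed 3× and detected by SDS-PAGE/anti-Myc (9E10) western blot with ECL.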

CaM = settings: ref Putkey et al., 2008; cited from earlier work
[2] = cited from earlier work

In the case of “PEP-19: calmodulin binding IQ motif protein, 62 amino acids”, the “interaction with CnB in Y2H” value (calcineurin B (CnB)) is reported as “no binding was detected”, the “interaction with Cetn2 in Y2H” value (centrin 2 (Cetn2)) is reported as “no binding was detected” and the “interaction with Calml4 in Y2H” value [1] is reported as “no binding was detected”. For the same substance, the “interaction with Caln1 in Y2H” value (calneuron 1 (Caln1)) was “no binding was detected”, the “CaM-Sepharose pulldown, calcium-replete” value (calmodulin-Sepharose) was “associate weakly in high calcium; also recorded: interacted weakly or not at all with CaM-Sepharose under calcium-replete conditions” and the “calcium dependence of CaM binding / overall CaM binding” value (calmodulin-Sepharose) was “binds preferentially to calcium-free CaM”. For the same substance, the “CaM-Sepharose pulldown, calcium-poor” value (calmodulin-Sepharose) was “bind to CaM-Sepharose in calcium-poor (Eg) conditions; also recorded: bind CaM in low calcium conditions”, the “role of acidic region (EEFDIDMDAPETE) in CaM binding” value (CaM) was “dispensable for CaM binding” and the structure in solution ([2]; NMR and circular dichroism, ref Dickerson, 2004, Dickerson et al., 2006, Kleerekoper and Putkey, 2009) was “disordered in solution although it has a propensity to helix formation”.

In the case of “neurogranin: calpacitin IQ motif protein, 78 amino acids”, the “interaction with CnB in Y2H” value (calcineurin B (CnB)) is reported as “no binding was detected”, the “interaction with Cetn2 in Y2H” value (centrin 2 (Cetn2)) is reported as “no binding was detected” and the “interaction with Calml4 in Y2H” value [1] is reported as “no binding was detected”. For the same substance, the “interaction with Caln1 in Y2H” value (calneuron 1 (Caln1)) was “no binding was detected”, the “CaM-Sepharose pulldown, calcium-replete” value (calmodulin-Sepharose) was “associate weakly in high calcium” and the “calcium dependence of CaM binding / overall CaM binding” value (calmodulin-Sepharose) was “strong CaM binder”. For the same substance, the “CaM-Sepharose pulldown, calcium-poor” value (calmodulin-Sepharose) was “bind to CaM-Sepharose in calcium-poor (Eg) conditions; also recorded: bind CaM in low calcium conditions” and the structure in solution ([2]; ref Cui et al., 2003, Ran et al.) was “disordered in solution”.

Source: article PMC3371134 (Journal of Neurochemistry, 2012)
